According to ChEMBL document CHEMBL1155070, “New endomorphin analogues containing alicyclic beta-amino acids: influence on bioactive conformation and pharmacological profile” (J Med Chem, 2008):

What was measured:
[1] = target: Delta-type opioid receptor (Rattus norvegicus, UniProt P33533); assay: Displacement of [3H]Ile5,6deltorphin-2 from delta opioid receptor in Wistar rat brain
Procedure, shortened: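 Competition binding on crude male Wistar rat forebrain membranes (0.2-0.5 mg protein/tube) in 50 mM Tris-HCl pH 7.4. Filtration, scintillation counting. Ki from nonlinear fit plus Cheng-Prusoff. Mean ± SEM, ≥3 independent runs in duplicate.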

[2] = (§1) Half life in rat brain membrane homogenate; assay type: ADME
Rattus norvegicus = species: Rattus norvegicus; assay: as §1; assay type: ADME

Sequence of Delta-type opioid receptor (P33533 whole entry): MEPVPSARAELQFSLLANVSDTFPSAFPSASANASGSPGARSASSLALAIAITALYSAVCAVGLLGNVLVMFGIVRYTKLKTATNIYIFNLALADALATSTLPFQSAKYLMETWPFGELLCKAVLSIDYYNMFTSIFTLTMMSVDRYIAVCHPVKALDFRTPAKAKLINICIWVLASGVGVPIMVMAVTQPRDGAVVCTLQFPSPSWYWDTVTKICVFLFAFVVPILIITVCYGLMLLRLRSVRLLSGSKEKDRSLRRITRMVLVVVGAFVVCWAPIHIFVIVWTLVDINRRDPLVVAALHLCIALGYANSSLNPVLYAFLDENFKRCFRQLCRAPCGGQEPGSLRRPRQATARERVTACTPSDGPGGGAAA

Row | Structure (SMILES) | Ki [1] [µM] | half-life [2] [min] | t1/2 (Rattus norvegicus) [h]
1 | NC(=O)[C@H](Cc1ccccc1)NC(=O)[C@H](Cc1ccccc1)NC(=O)[C@@H]1CCC[C@@H]1NC(=O)[C@@H](N)Cc1ccc(O)cc1 | > 10 | – | –
2 | NC(=O)[C@H](Cc1ccccc1)NC(=O)[C@H](Cc1ccccc1)NC(=O)[C@H]1CCC[C@H]1NC(=O)[C@@H](N)Cc1ccc(O)cc1 | 4.8 | > 720 | –
3 | NC(=O)[C@H](Cc1ccccc1)NC(=O)[C@H](Cc1ccccc1)NC(=O)[C@H]1CCCC[C@H]1NC(=O)[C@@H](N)Cc1ccc(O)cc1 | 0.812 | > 720 | –
4 | NC(=O)[C@H](Cc1ccccc1)NC(=O)[C@H](Cc1ccccc1)NC(=O)[C@@H]1CCCC[C@@H]1NC(=O)[C@@H](N)Cc1ccc(O)cc1 | > 10 | – | –
5 | NC(=O)[C@H](Cc1ccccc1)NC(=O)[C@H](Cc1c[nH]c2ccccc12)NC(=O)[C@H]1CCC[C@@H]1NC(=O)[C@@H](N)Cc1ccc(O)cc1 | 3.08 | – | –
6 | NC(=O)[C@H](Cc1ccccc1)NC(=O)[C@H](Cc1ccccc1)NC(=O)[C@@H]1CCCC[C@H]1NC(=O)[C@@H](N)Cc1ccc(O)cc1 | 0.439 | – | –
7 | NC(=O)[C@H](Cc1ccccc1)NC(=O)[C@H](Cc1c[nH]c2ccccc12)NC(=O)[C@@H]1CCCC[C@H]1NC(=O)[C@@H](N)Cc1ccc(O)cc1 | > 10 | – | –
8 | NC(=O)[C@H](Cc1ccccc1)NC(=O)[C@H](Cc1c[nH]c2ccccc12)NC(=O)[C@H]1CCCC[C@H]1NC(=O)[C@@H](N)Cc1ccc(O)cc1 | 2.76 | > 720 | –
9 | NC(=O)[C@H](Cc1ccccc1)NC(=O)[C@H](Cc1ccccc1)NC(=O)[C@H]1CCCC[C@@H]1NC(=O)[C@@H](N)Cc1ccc(O)cc1 | > 10 | – | –
10 | NC(=O)[C@H](Cc1ccccc1)NC(=O)[C@H](Cc1ccccc1)NC(=O)[C@H]1CCC[C@@H]1NC(=O)[C@@H](N)Cc1ccc(O)cc1 | 4.23 | – | –
11 | NC(=O)[C@H](Cc1ccccc1)NC(=O)[C@H](Cc1c[nH]c2ccccc12)NC(=O)[C@H]1CCCC[C@@H]1NC(=O)[C@@H](N)Cc1ccc(O)cc1 | 9.62 | – | –
12 | NC(=O)[C@H](Cc1ccccc1)NC(=O)[C@H](Cc1c[nH]c2ccccc12)NC(=O)[C@@H]1CCCC[C@@H]1NC(=O)[C@@H](N)Cc1ccc(O)cc1 | > 10 | – | –
13 | NC(=O)[C@H](Cc1ccccc1)NC(=O)[C@H](Cc1c[nH]c2ccccc12)NC(=O)[C@@H]1CCC[C@@H]1NC(=O)[C@@H](N)Cc1ccc(O)cc1 | > 10 | – | –
14 | NC(=O)[C@H](Cc1ccccc1)NC(=O)[C@H](Cc1ccccc1)NC(=O)[C@@H]1CCC[C@H]1NC(=O)[C@@H](N)Cc1ccc(O)cc1 | 1.41 | – | –
15 | NC(=O)[C@H](Cc1ccccc1)NC(=O)[C@H](Cc1c[nH]c2ccccc12)NC(=O)[C@H]1CCC[C@H]1NC(=O)[C@@H](N)Cc1ccc(O)cc1 | 1.34 | > 720 | –
16 | NC(=O)[C@H](Cc1ccccc1)NC(=O)[C@H](Cc1c[nH]c2ccccc12)NC(=O)[C@@H]1CCC[C@H]1NC(=O)[C@@H](N)Cc1ccc(O)cc1 | 0.67 | – | –
17 | NC(=O)[C@H](Cc1ccccc1)NC(=O)[C@H](Cc1ccccc1)NC(=O)[C@@H]1CCCN1C(=O)[C@@H](N)Cc1ccc(O)cc1 [ENDOMORPHIN 2] | – | – | 3.8
18 | NC(=O)[C@H](Cc1ccccc1)NC(=O)[C@H](Cc1c[nH]c2ccccc12)NC(=O)[C@@H]1CCCN1C(=O)[C@@H](N)Cc1ccc(O)cc1 [ENDOMORPHIN-1] | – | – | 4.9
